Screening data as filed in PubChem BioAssay.
Shown are actives, neighbours in structure and some others; about 2.6% of the full set was active somewhere.
SENP8 block-1 – inhibitors of human SENP8 protease | inhibition, % at 10 µM | purified SENP8, Z-RLRGG-aminoluciferin cleavage, luminescence | AID 2540 | Q96LD8 | 1.2% of 330,000 active; in the data active = inhibition above about 50%
Target sequence (Q96LD8 whole entry, looked up): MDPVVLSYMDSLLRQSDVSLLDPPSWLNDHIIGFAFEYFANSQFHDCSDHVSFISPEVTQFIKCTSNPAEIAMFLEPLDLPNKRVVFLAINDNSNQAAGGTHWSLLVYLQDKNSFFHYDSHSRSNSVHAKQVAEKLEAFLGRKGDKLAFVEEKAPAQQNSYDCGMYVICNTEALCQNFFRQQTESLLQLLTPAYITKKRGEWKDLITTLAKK
SENP8 block-2 – SENP8 (human) protease inhibition | inhibition, % at 20 µM | 0.64% of 360,000 active | Q96LD8 | recombinant SENP8, Nedd8 substrate fluorescence; in the data active = inhibition mostly above about 40%, no sharp cut-off; inactive = mostly below about 27%
SENP1 FRET inh – SENP1 (human) catalytic domain inhibition; inhibition, % at 10 µM; Q9P0U3; recombinant SENP1 catalytic domain, CyPet-SUMO1-YPet FRET cleavage; AID 624204; 0.21% of 360,000 active;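 active = inhibition at least 30% at 10 µM, raw YFP signal under a set limit, fluorescence ratio 0.5 to 1.5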
Target sequence (Q9P0U3 419-644 limits assumed): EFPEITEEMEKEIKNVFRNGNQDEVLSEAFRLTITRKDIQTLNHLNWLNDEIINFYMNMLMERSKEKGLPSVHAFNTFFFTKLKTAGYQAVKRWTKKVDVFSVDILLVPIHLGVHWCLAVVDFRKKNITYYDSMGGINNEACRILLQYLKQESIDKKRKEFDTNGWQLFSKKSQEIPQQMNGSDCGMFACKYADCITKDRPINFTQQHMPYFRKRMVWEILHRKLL
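Compound: 10 µM single point, 0.5% DMSO; Test system: hSENP1 catalytic domain, recombinant; Timing: 50 min reaction at room temperature; Technique: FRET, CFP and YFP emission; Control set: no-enzyme wells low, DMSO-plus-enzyme wells high control.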
SENP6 block – SENP6 protease inhibition; Q9GZR1; Recombinant SENP6 catalytic domain, aminoluciferin luminescence; inhibition, % at 10 µM; 1.8% of 330,000 active; AID 2599;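 active = inhibition above about 50% at the single tested dose, limit read from the data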
Platelet DG rel – modulates dense granule release in human platelets. human platelet-rich plasma, SFLLRN dense granule ATP release, luminescence. inhibition, %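 (compounds screened at 7.5 µM in platelet-rich plasma)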. 0.22% of 300,000 active. AID 1663;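 active = mean replicate score, as percent of positive control, at or above 50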
SENP7 inh – inhibitors of human SENP7 protease | Q9BQF6 | recombinant SENP7, Z-RLRGG-aminoluciferin luminescence, 40 min | inhibition, % at 5 µM | 1.5% of 330,000 active | AID 434973;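 active = inhibition above about 50% at the single test dose, limit read from the data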
Of the large screens only hits and unclear results are named; the others gave an inactive call.

Cc1ncc(C(O)c2ccc(N(C)C)cc2)n1Cc1ccccc1 (centres undefined)	none (no result: SENP8 block-1, SENP6 block, Platelet DG rel, SENP7 inh)
O=C(NN=C1CCCCCC1)c1cc2ccccc2cc1O	none
Cc1cc(Cl)ccc1OCCCC(=O)Nc1cccnc1	none
O=C(NCCC1=CCCCC1)C1CCN(S(=O)(=O)c2cccc3nonc23)CC1	none (no result: SENP8 block-2, SENP1 FRET inh)
CC1CC(=O)NN=C1c1ccc(N(C)C)c([N+](=O)[O-])c1 (centres undefined)	Platelet DG rel 82.1
N#CCN1CCC2(O)CCCCC2C1c1ccc2c(c1)OCO2 (centres undefined)	none
CCOC(=O)c1cnc(-n2nc(C)cc2C)nc1N1CC(C)OC(C)C1 (centres undefined)	none
CC(=O)C(C(C)=O)C1(O)C(=O)c2ccccc2C1=O	SENP8 block-2 60.6
COC(CNC(=O)c1ccc2c3c(onc13)-c1ccccc1C2=O)OC	SENP8 block-2 101.7
Cc1[nH]n(-c2ccccc2)c(=O)c1C(C[N+](=O)[O-])c1ccc(Br)cc1 (centres undefined)	SENP8 block-2 87.7
Fc1ccc(Nc2nc(-c3cccnc3)cs2)cc1	none
COc1ccccc1C(=O)Nc1ccc(C2=NNC(=O)CC2C)cc1 (centres undefined)	Platelet DG rel 87.6
Cc1cccnc1NC(=O)Nc1ccc(F)cc1	none
CCOc1ccc(C(=O)Nc2cccc([N+](=O)[O-])c2)cc1Br	SENP7 inh 55.6
O=C(CC(Nc1ccc(Cl)cc1Cl)C(=O)O)c1ccccc1 (centres undefined)	none
COc1cc(NC(=S)N2CCN(C/C=C/c3ccccc3)CC2)cc(OC)c1	Platelet DG rel 56.6
Cc1c([N+](=O)[O-])c([N+](=O)[O-])nn1CC(=O)NCCc1ccccc1	none
O=C(Nc1cccc2ccccc12)c1ccc(OC(=S)N2CCOCC2)cc1	none
Cc1[nH]n(-c2nc(-c3ccc(Cl)cc3)cs2)c(=O)c1N=Nc1ccc(O)cc1	SENP8 block-2 41.1
Nc1c(Cl)ncnc1N/N=C/c1ccc(O)cc1	SENP8 block-1 94.7, SENP6 block 96.3, Platelet DG rel 71.9, SENP7 inh 95.6
O=[N+]([O-])c1cc(/C=N/N2CCN(C3c4ccccc4-c4ccccc43)CC2)ccc1Cl	SENP8 block-2 47.0
CC(=O)Nc1c2c(nn1-c1cccc(Cl)c1)CS(=O)(=O)C2	none
Nc1[nH]ncc1N=Nc1ccc(Cl)cc1	SENP8 block-2 47.9
O=C(COc1ccccc1F)N/N=C1\CCCc2ccccc21	SENP6 block 56.8
O=C(O)c1ccc(N/N=C/c2cccc3cccnc23)cc1	SENP6 block 54.2
Cc1cc(-c2nnc(CCC(=O)NC(C)c3cccc4ccccc34)o2)no1 (centres undefined)	Platelet DG rel 50.3
COC(=O)c1cc(C)nc2c1C(=O)C(=O)C=C2N1CCOCC1	SENP8 block-1 98.3, SENP8 block-2 111.0, SENP6 block 90.4, SENP7 inh 93.2
Cc1n[nH]c(C)c1CCNCc1ccc(OCC(O)CN2CCCCC2)cc1 (centres undefined)	none
CN(C)/N=C/C=C1\CC/C(=C\c2ccc(F)c(F)c2)C1=O	SENP8 block-2 51.5
Cc1cc(=O)c2c(o1)C(=O)c1occc1C2=O	SENP8 block-2 75.3 (no result: SENP8 block-1, SENP6 block, Platelet DG rel, SENP7 inh)
COc1cc(OC)cc(C(=O)NC(=S)N2CCCCCC2)c1	none
Oc1ccccc1C1=Nc2ccccc2N=C(c2ccco2)C1	none
O=C(O)c1ccc(N/N=C/c2ccc3nccnc3c2)cc1	SENP8 block-1 97.1, SENP6 block 98.0, Platelet DG rel 55.7, SENP7 inh 100.5
O=C1C=C(NCCc2cc(Br)c(O)c(Br)c2)C(=O)c2ncccc21	SENP8 block-2 115.7 (no result: SENP8 block-1, SENP6 block, Platelet DG rel, SENP7 inh)
N#Cc1ccsc1NC(=O)c1ccc(Cl)c([N+](=O)[O-])c1	SENP8 block-1 93.9, SENP6 block 96.1, SENP7 inh 91.5
Cc1cccc(C(=O)NC2CCN(CC(=O)NCc3cccs3)CC2)c1	none
CCc1ccc(S(=O)(=O)/N=C2\C=C(Nc3cccc(C(=O)O)c3)C(=O)c3ccccc32)cc1	SENP8 block-1 95.0, SENP8 block-2 69.6, SENP6 block 92.4
N#Cc1c(Cn2cncn2)nc(=O)n(-c2ccc(Cl)cc2)c1N	none
O=[N+]([O-])c1cc(CN2CCN(c3ccccc3)CC2)c(O)c2ncccc12	SENP8 block-2 48.0
O=C(NC(=S)N1CCN(c2ccccc2)CC1)c1ccc(S(=O)(=O)N2CCOCC2)cc1	none
O=C(O)c1ccc(/C=C2\COc3ccccc3C2=O)cc1	none
Cc1cccc(N=Nc2c(C)[nH]n(C(N)=S)c2=O)c1C	SENP8 block-1 65.4, SENP6 block 76.5 (no result: SENP8 block-2, SENP1 FRET inh)
O=C(c1cc(F)ccc1F)C1CCCN(C(=O)CCCN2CCCCC2=O)C1 (centres undefined)	none
COc1ccc(CN=C2NN=C(c3ccc(Cl)cc3)CS2)cc1	none
COc1ccc2cc1Oc1ccc(cc1)CC1c3c(cc(OC)c4c3Oc3cc5c(cc3O4)CCNC5C2)CCN1C (centres undefined)	SENP8 block-2 44.6
COc1ccc(CN2C(=NC(=O)CCC3CCCC3)SC3CS(=O)(=O)CC32)cc1 (centres undefined)	none
COc1ccccc1NC(=O)CN(c1ccc(C)cc1)S(=O)(=O)c1c(C)n[nH]c1C	none (no result: Platelet DG rel)
C(=N\Nc1nc2ccccc2[nH]1)/c1ccccn1	Platelet DG rel 62.0 (no result: SENP8 block-1, SENP6 block, SENP7 inh)
CSc1cccc(NC(=O)C(=O)NCc2ccccc2)c1	none
O=C(Nc1ccccc1)OCC1CCCN2CCCCC12 (centres undefined)	none
N#Cc1c(N)nc2c(c1N)CC(CO)O2 (centres undefined)	none
Cc1cc(C)nc(N2C(=O)CC(C(=O)O)NC2=NCCc2c[nH]c3ccccc23)n1 (centres undefined)	none
O=C(C=Cc1cccs1)c1cccs1	none (no result: SENP8 block-1, SENP6 block, Platelet DG rel, SENP7 inh)
Cc1ccc(S(=O)(=O)/N=C2\C=C(NS(=O)(=O)c3ccccc3)C(=O)c3ccccc32)cc1	SENP8 block-2 73.7 (no result: SENP8 block-1, SENP6 block, Platelet DG rel, SENP7 inh)
O=C(Nc1ccccc1)C1=C[C@@H](c2ccc(C(F)(F)F)cc2)C[C@@H](OCCCCO)O1	none
CN(C)c1ccc(/C=C/c2ccc3ccccc3n2)cc1	Platelet DG rel 97.4 (no result: SENP8 block-1, SENP6 block, SENP7 inh)
CCOC(=O)NC(=O)/C(C#N)=N\Nc1ccc(Cl)cc1	SENP8 block-2 43.4
Cc1ccc(C(=O)Nc2cnc3ccccc3c2)cc1	SENP8 block-1 93.6, SENP6 block 97.0, SENP7 inh 98.3 (no result: Platelet DG rel)
COc1ccc(N2CCN(c3ccc(NC(=O)C4CCCCC4)cc3C#N)CC2)cc1	none
CCCCn1nnnc1C(CCc1ccccc1)N1CCN(C/C=C/c2ccccc2)CC1 (centres undefined)	none (no result: SENP8 block-1, SENP6 block, Platelet DG rel, SENP7 inh)
CCCCN1C(=O)/C(=C/C=C2\SCCN2C)SC1=S	none
CCN(CC)c1ccc(/C=C(\C#N)c2ccccn2)cc1	SENP8 block-1 88.0, SENP6 block 83.7, SENP7 inh 87.8
O=C(O)c1ccccc1NS(=O)(=O)c1ccc(NN=Cc2ccccc2F)c([N+](=O)[O-])c1	none (no result: Platelet DG rel)
CC(=O)Oc1ccc(-c2cc3c(OC(C)=O)cc(OC(C)=O)cc3oc2=O)cc1	Platelet DG rel 58.1
C/C(=N/NC(=O)c1cc2ccccc2cc1O)c1ccco1	SENP8 block-1 52.5, SENP6 block 73.8
C/C(=C\C(=S)Nc1ccccc1)Nc1cccc2ccccc12	SENP8 block-1 71.4, SENP6 block 83.2
